Experimental data collected from several papers.
CYP3A4: Cytochrome P450 3A4 (CYP3A4, Homo sapiens, UniProt P08684)

| Compound | tested on | assay | system | conditions | measurement | value |
| --- | --- | --- | --- | --- | --- | --- |
| COc1ccc2[nH]c([S+]([O-])Cc3ncc(C)c(OC)c3C)nc2c1 (centres unmarked) | CYP3A4 | enzyme activity, inhibitor | – | 30 µM, 1 h, pH 7.4 | inhibition | 50 to 60% |
| NC(=S)NN=Cc1ncccc1N | – | – | human, plasma | oral, 150 mg | Vd/F | 322 L |
| COCCCOc1ccnc(C[S+]([O-])c2nc3ccccc3[nH]2)c1C (centres unmarked) | CYP3A4 | enzyme activity, inhibitor | – | 30 µM, 1 h, pH 7.4 | inhibition | 50 to 60% |
| COc1ccc2c(c1)C[C@H]1[C@@H](OC(=O)c3ccccc3)[C@H](OC(C)=O)C(COC(=O)c3ccccc3)=C[C@H]1O2 | RAW264.7 | cell growth or viability, MTT | – | 15 µM, 24 h | viability | 91.9% |
| Cn1cc(Nc2nc(N)nc(-c3cccc(-n4ccc5cc(C6CC6)cc(F)c5c4=O)c3CO)n2)cn1 | – | – | human, plasma | oral, 600 mg, single dose, fasted, suspension | Vd/F | 186 L |
| CN(C)c1ncnc2c1ncn2[C@@H]1O[C@H](CCl)[C@@H](NC(=O)[C@@H](CSC(c2ccccc2)c2ccccc2)NC(=O)OC(C)(C)C)[C@H]1O | Vero | cell growth or viability, MTT | – | – | CC50 | 67.4 µM |
| COc1ccc2c(c1)C[C@]1(OC)C(=O)/C(=C(O)\C=C\c3ccccc3)C(=O)C[C@]1(OC)O2 | RAW264.7 | cell growth or viability, MTT | – | 15 µM, 24 h | viability | 92.8% |
| CCN1CCN(Cc2ccc(NC(=O)c3ccc(C)c(NC(=O)c4cncc(-c5cccs5)c4)c3)cc2C(F)(F)F)CC1 | – | – | mouse, plasma | intraperitoneal, 20 mg/kg, single dose | Cmax | 714 ng/mL |
| CC(=O)OC[C@@]1(COC(=O)c2ccccc2)O[C@H]1/C=C\COC(=O)c1ccccc1 | RAW264.7 | cell growth or viability, MTT | – | 15 µM, 24 h | viability | 99.8% |
| CNC(=O)n1ccc2cc(Oc3ccnc(NC(=O)c4ccc(C5CCN(CCO)CC5)cc4)c3)c(OCCOC)cc21 | – | – | human, plasma | oral, 35 mg, single dose, healthy volunteers | Vd/F | 11400 L |
| COc1cc(O)c2c(c1)C(=O)c1cc(C)cc(O)c1C2=O | CYP3A4 | enzyme activity, inhibitor | human, liver microsomes | pH 7.4, testosterone probe | Ki | 6.07 µM |
